Laboratory results: ChEMBL document CHEMBL4152234, “Aminobenzothiazole derivatives stabilize the thermolabile p53 cancer mutant Y220C and show anticancer activity in p53-Y220C cell lines” (Eur J Med Chem, 2018)
Active and inactive are the calls of the source. No cut-off for these calls is given here.

Key:
[1] = tested on: Cellular tumor antigen p53 (Homo sapiens), P04637 [Y220C]; experiment: Activation of p53 Y220C mutant in human HuH7 cells assessed as increase in MDM2 mRNA level at 30 uM after 18 hrs by RT-PCR method; format: cell-based
Procedure, shortened: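 Real-time PCR. Cells were treated for 18 h, with 0.5% DMSO in both compound and control samples. Relative mRNA levels were quantified by the ΔΔCt method as fold-change against the untreated sample. Each sample was measured in triplicate, and data are given as mean ± SEM with an unpaired t-test.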

[2] = tested on: Cellular tumor antigen p53 (Homo sapiens), P04637 [Y220C]; experiment: Activation of p53 Y220C mutant in human NUGC3 cells assessed as change in MDM4 mRNA level at 60 uM after 18 hrs by RT-PCR method relative to control; format: cell-based
Procedure, shortened: (§1)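 p53 signalling qPCR array covering 84 p53 pathway genes. Cells were exposed for 18 h, and compound and control wells both held 0.5% DMSO. Total RNA was extracted and purified. Fold-changes were calculated by the ΔΔCt method against the untreated sample, with β2-microglobulin (B2M) as the housekeeping gene. Each cell line was run in two independent biological replicates.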

[3] = molecular target: T1, Cellular tumor antigen p53 (Homo sapiens, UniProt P04637); experiment: Activation of p53 in human NUGC4 cells assessed as change in PTEN mRNA level at 60 uM after 18 hrs by RT-PCR method relative to control; format: cell-based; conditions: read-out: FC
[4] = tested on: Cellular tumor antigen p53 (Homo sapiens), P04637 [Y220C]; experiment: Activation of p53 Y220C mutant in human NUGC3 cells assessed as change in CCNG1 mRNA level at 60 uM after 18 hrs by RT-PCR method relative to control; format: cell-based
Procedure, shortened: (§2)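 p53 signalling qPCR array covering 84 genes. Cells were exposed for 18 h, with 0.5% DMSO in both compound and control samples. Total RNA was extracted and purified. Fold-changes were calculated by ΔΔCt using β2-microglobulin (B2M) as the housekeeping gene. Two independent biological replicates were run per cell line.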

[5] = molecular target: T1, Cellular tumor antigen p53; experiment: Activation of p53 in human NUGC4 cells assessed as change in CDKN2A mRNA level at 60 uM after 18 hrs by RT-PCR method relative to control; format: cell-based; conditions: read-out: FC
Procedure, shortened: (§3)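 p53 signaling qPCR array of 84 p53-pathway genes. Cells were treated in 6-well plates for 18 h with 0.5% DMSO in compound and control samples. Total RNA was extracted and fold-changes were obtained by the ΔΔCt method against untreated control, with β2-microglobulin (B2M) as housekeeping gene. Two independent biological replicates per cell line.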

[6] = molecular target: T1, Cellular tumor antigen p53; experiment: Activation of p53 in human NUGC4 cells assessed as change in CASP2 mRNA level at 60 uM after 18 hrs by RT-PCR method relative to control; format: cell-based; conditions: read-out: FC; procedure, shortened: as §3
[7] = tested on: Cellular tumor antigen p53 (Homo sapiens), P04637 [Y220C]; experiment: Activation of p53 Y220C mutant in human NUGC3 cells assessed as change in S1AH1 mRNA level at 60 uM after 18 hrs by RT-PCR method relative to control; format: cell-based; procedure, shortened: as §1
[8] = tested on: Cellular tumor antigen p53 (Homo sapiens), P04637 [Y220C]; experiment: Activation of p53 Y220C mutant in human NUGC3 cells assessed as change in E2F3 mRNA level at 60 uM after 18 hrs by RT-PCR method relative to control; format: cell-based; procedure, shortened: as §2
Huh-7 = experiment: Upregulation of BBC3 mRNA level in p53 Y220C mutant knockout human HuH7 cells at 30 uM after 18 hrs by RT-PCR method; format: functional, cell-based

- Activity [1]: Active
- fold change (FC) [2]: 1.3
- fold induction at 60 µM [3]: 1
- fold change (FC) [4]: 1.2
- fold induction at 60 µM [5]: 0.5 to 1
- fold induction at 60 µM [6]: 0.7
- fold change (FC) [7]: 1.5
- fold change (FC) [8]: 1.3
SMILES: CCNC(=O)c1c(O)c(I)c(-n2cccc2)c2sc(N(CC)CC)nc12
- Activity (Huh-7): inactive
